Where “and” joins values, the source holds several entries; their conditions need not be identical. Identical values can stand only once. Calls of active or inactive are those of the source.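 How the source made its calls: active means mean inhibition at 10 µM of 50% or more; inactive means mean inhibition at 10 µM below 50%.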

We go through 64 compounds from PubChem BioAssay AID623962 (The Scripps Research Institute Molecular Screening Center, 2012).

The subject of this assay is Huh-7.5 HCV Rluc replicon, luciferase luminescence, 72 h. Nature of the assay: HCV RNA replication inhibitors in Huh-7.5 cells – cell-based, luminescence, Renilla luciferase replicon, orthogonal assay for HCV NS3 helicase inhibitor project, late-stage follow-up (AID 623962). The note with it: at 10 µM; hits give high values. An outline of the steps: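 Assay system: Huh-7.5 HCV Renilla luciferase replicon cells | Compound: One concentration, 10 µM in 0.5% DMSO | Times: 4-5 h attachment, 72 h compound exposure at 37 °C | Detection: Renilla luciferase luminescence from cell lysate after freeze/thaw lysis | Evaluation: % replication inhibition versus DMSO-treated cells | Controls: DMSO-only wells as reference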
Turning to `COc1ccc(C(=O)Nc2ccc(-c3nc4ccc(-c5nc6ccc(C)c(S(=O)(=O)O)c6s5)cc4s3)cc2)cc1`, the inhibition is 64%. `CC(=O)Nc1ccc(-c2nc3ccc(-c4nc5ccc(C)c(S(=O)(=O)O)c5s4)cc3s2)cc1`: the inhibition was 26% (inactive). As for `Cc1ccc2nc(-c3ccc4nc(-c5ccc(NC(=O)c6ccc7ncoc7c6)cc5)sc4c3)sc2c1S(=O)(=O)O`, the figure is 15% (inactive).

As for `Cc1cc2sc(-c3ccc(N)cc3)nc2cc1S(=O)(=O)O`, the inhibition was 0% (inactive). With `Cc1cc(C(O)(c2ccc(Nc3ccccc3)cc2)c2ccc(Nc3ccc(S(=O)(=O)O)cc3)cc2)ccc1N` (centres undefined) the figure was 23% (inactive).

For the compound `Cc1ccc2nc(-c3ccc(NC(=O)c4ccc(NC(=O)c5ccc(NC(=O)OCC6c7ccccc7-c7ccccc76)cc5)cc4)cc3)sc2c1S(=O)(=O)O`, the inhibition is -14% (inactive).

With `Cc1ccc(NC(=O)Nc2ccc(-c3nc4ccc(-c5nc6ccc(C)c(S(=O)(=O)O)c6s5)cc4s3)cc2)cc1`, the inhibition is 43% (inactive). As for `Cc1ccc2nc(-c3ccc4nc(-c5ccc(NC(=O)c6ccc7nc(-c8ccc(N)cc8)sc7c6)cc5)sc4c3)sc2c1S(=O)(=O)O`, the figure is 37% (inactive). For `Cc1ccc2nc(-c3ccc4nc(-c5ccc(NC(=O)c6ccc(N)cc6)cc5)sc4c3)sc2c1S(=O)(=O)O`, the inhibition is 33% (inactive). With `O=C(Nc1ccc(-c2nc3ccccc3[nH]2)cc1)c1ccc2ncsc2c1` the figure was -7% (inactive); with `CCN(CC)c1ccc(-c2nc3ccc(-c4nc5ccc(C)c(S(=O)(=O)O)c5s4)cc3s2)cc1`, 0% (inactive); with `COC(=O)c1ccc(C(=O)Nc2ccc(-c3nc4ccc(-c5nc6ccc(C)c(S(=O)(=O)O)c6s5)cc4s3)cc2)cc1`, 40% (inactive). As for `CS(=O)(=O)c1ccc2nc(NC(=O)c3ccc4ncsc4c3)sc2c1`, the figure is 55%. Consider `Cc1ccc2nc(-c3ccc4nc(-c5ccc(NC(=O)c6ccc(Br)cc6)cc5)sc4c3)sc2c1S(=O)(=O)O`, for which the inhibition is 7% (inactive).

Take `Cc1ccc2nc(-c3ccc4nc(-c5ccc(NC(=O)c6ccc7nc(-c8ccc(NC(=O)OCC9c%10ccccc%10-c%10ccccc%109)cc8)sc7c6)cc5)sc4c3)sc2c1S(=O)(=O)O`: the inhibition was 42% (inactive) and 44% (inactive). As for `CCN(CC)c1ccc(-c2nc3ccc(C)c(S(=O)(=O)O)c3s2)cc1`, the figure is 0% (inactive); as for `Cc1ccc2nc(-c3ccc(NC(=O)c4ccc(N)cc4)cc3)sc2c1S(=O)(=O)O`, 21% (inactive); as for `Cc1ccc2nc(-c3ccc4nc(-c5ccc6nc(-c7ccc8nc(-c9ccc(N)cc9)sc8c7)sc6c5)sc4c3)sc2c1S(=O)(=O)O`, 0% (inactive) and 45% (inactive).

As for `Cc1ccc2nc(-c3ccc4nc(-c5ccc(NC(=O)c6ccccc6)cc5)sc4c3)sc2c1S(=O)(=O)O`, the inhibition is 45% (inactive). Consider `COc1ccc2sc(NC(=O)c3ccc4ncsc4c3)nc2c1`, for which the inhibition was 60%. With `Cc1ccc2nc(-c3ccc4nc(-c5ccc(NC(=O)c6ccc(C(F)(F)F)cc6)cc5)sc4c3)sc2c1S(=O)(=O)O` the figure was 44% (inactive); with `Cc1ccc2nc(-c3ccc4nc(-c5ccc(NC(=O)c6ccc(NC(=O)OCC7c8ccccc8-c8ccccc87)cc6)cc5)sc4c3)sc2c1S(=O)(=O)O`, 57%. With `Cc1ccc2nc(-c3ccc4nc(-c5ccc(NC(=O)Nc6ccc(Cl)cc6)cc5)sc4c3)sc2c1S(=O)(=O)O` the figure was 35% (inactive). Take `Cc1cc2sc(-c3ccc4nc(-c5ccc(N)cc5)sc4c3)nc2cc1S(=O)(=O)O`: the inhibition is 28% (inactive). As for `Cc1ccc2nc(-c3ccc4nc(-c5ccc(NC(=O)c6ccc(N(C)C)cc6)cc5)sc4c3)sc2c1S(=O)(=O)O`, the figure is 22% (inactive); as for `Cc1ccc2nc(-c3ccc4nc(-c5ccc(NC(=O)c6ccc(CNC(=O)OCC7c8ccccc8-c8ccccc87)cc6)cc5)sc4c3)sc2c1S(=O)(=O)O`, 48% (inactive). Consider `Cc1ccc2nc(-c3ccc4nc(-c5ccc(NC(=O)c6cccc(Cl)c6)cc5)sc4c3)sc2c1S(=O)(=O)O`, for which the inhibition is 54%. Turning to `Cc1ccc2c(sc(-c3ccc4c(c3)sc(-c3ccc5c(c3)sc(-c3ccc(N(C)C)cc3)[n+]5C)[n+]4C)[n+]2C)c1S(=O)(=O)O` (tested in a mixture with another compound), the inhibition was -16% (inactive). With `Cc1ccc2nc(-c3ccc4nc(-c5ccc(NC(=O)c6ccccc6C(F)(F)F)cc5)sc4c3)sc2c1S(=O)(=O)O` the figure was 0% (inactive); with `Cc1ccc2nc(-c3ccc4nc(-c5ccc(N(C)C(=O)c6ccc7ccccc7c6)cc5)sc4c3)sc2c1S(=O)(=O)O`, 24% (inactive); with `Cc1ccc2nc(-c3ccc(NC(=O)c4ccc(NC(=O)Nc5ccccc5)cc4)cc3)sc2c1S(=O)(=O)O`, -64% (inactive). As for `Cc1ccc(C(=O)Nc2ccc(-c3nc4ccc(-c5nc6ccc(C)c(S(=O)(=O)O)c6s5)cc4s3)cc2)cc1`, the figure is 52%; as for `Cc1ccc2nc(-c3ccc4nc(-c5ccc(NC(=O)c6cccc(C(F)(F)F)c6F)cc5)sc4c3)sc2c1S(=O)(=O)O`, 48% (inactive); as for `Cc1ccc2nc(-c3ccc4nc(-c5ccc(NC(=O)c6cc(C(F)(F)F)ccc6F)cc5)sc4c3)sc2c1S(=O)(=O)O`, 39% (inactive).

Turning to `Cc1ccc2nc(-c3ccc4nc(-c5ccc(NS(=O)(=O)c6ccc(C(F)(F)F)cc6)cc5)sc4c3)sc2c1S(=O)(=O)O`, the inhibition was -7% (inactive). As for `Cc1ccc2nc(-c3ccc4nc(-c5ccc6nc(-c7ccc(N)cc7)sc6c5)sc4c3)sc2c1S(=O)(=O)O` (tested in a mixture with another compound), the figure is 0% (inactive). With `Cc1ccc2nc(-c3ccc(NC(=S)Nc4ccccc4Br)cc3)sc2c1` the figure was 80%; with `Cc1ccc2nc(-c3ccc4nc(-c5ccc(NC(=O)c6cc(F)ccc6C(F)(F)F)cc5)sc4c3)sc2c1S(=O)(=O)O`, 61%.

On to `Cc1ccc2nc(-c3ccc4nc(-c5ccc(NC(=O)Nc6ccc(F)cc6)cc5)sc4c3)sc2c1S(=O)(=O)O`, for which the inhibition was 17% (inactive). With `Cc1ccc2nc(-c3ccc(NC(=O)c4ccc(NC(=O)c5ccccc5)cc4)cc3)sc2c1S(=O)(=O)O` the figure was 19% (inactive); with `Cc1ccc2nc(-c3ccc4nc(-c5ccc(NC(=O)Nc6ccccc6)cc5)sc4c3)sc2c1S(=O)(=O)O`, -18% (inactive); with `Cc1ccc2nc(-c3ccc(NC(=O)c4ccc(NC(=O)OCC5c6ccccc6-c6ccccc65)cc4)cc3)sc2c1S(=O)(=O)O`, 31% (inactive). As for `Cc1ccc2nc(-c3ccc4nc(-c5ccc(NC(=O)c6ccc(F)cc6)cc5)sc4c3)sc2c1S(=O)(=O)O`, the figure is 50%; as for `CCOc1ccc2c(NNC(=O)c3cnccn3)c3c(nc2c1)CCCC3`, 81%. As for `Cc1ccc2nc(-c3ccc4nc(-c5ccc(NC(=O)c6ccc(Cl)c(Cl)c6)cc5)sc4c3)sc2c1S(=O)(=O)O`, the figure is 43% (inactive); as for `COc1cccc2c(=O)c3cc(Cl)cc(C(=O)Nc4cc(Cl)ccn4)c3[nH]c12`, 73%; as for `Cc1ccc2nc(-c3ccc4nc(-c5ccc(NC(=O)c6ccc(C(C)(C)C)cc6)cc5)sc4c3)sc2c1S(=O)(=O)O`, 51%.

As to `CN1CCN(Cc2cc(CN3CCN(C)CC3)c(O)c(=O)c(CN3CCN(C)CC3)c2)CC1`, the inhibition was 46% (inactive). With `Cc1ccc2nc(-c3ccc(N)cc3)sc2c1S(=O)(=O)O` the figure was 0% (inactive); with `Cc1ccc2nc(-c3ccc4nc(-c5ccc(NC(=O)c6cc(C(F)(F)F)cc(C(F)(F)F)c6)cc5)sc4c3)sc2c1S(=O)(=O)O`, 60%; with `Cc1ccc2nc(-c3ccc(NC(=O)c4ccc(NC(=O)c5ccc(C(F)(F)F)cc5)cc4)cc3)sc2c1S(=O)(=O)O`, 4% (inactive). With `Cc1ccc2nc(-c3ccc4nc(NC(=O)c5ccc6ncoc6c5)sc4c3)sc2c1` the figure was 90%.

Consider `Cc1ccc2nc(-c3ccc4nc(-c5ccc(NC(=O)c6cc(F)cc(C(F)(F)F)c6)cc5)sc4c3)sc2c1S(=O)(=O)O`, for which the inhibition is 51%.

Take `Cc1ccc2nc(-c3ccc4nc(-c5ccc(NC(=O)Nc6ccc(C(F)(F)F)cc6)cc5)sc4c3)sc2c1S(=O)(=O)O`: the inhibition was 7% (inactive).

Turning to `Cc1ccc2nc(-c3ccc(NC(=O)c4ccc(NC(=S)Nc5ccccc5)cc4)cc3)sc2c1S(=O)(=O)O`, the inhibition was -13% (inactive).

For `Cc1ccc2nc(-c3ccc4nc(-c5ccc(NC(=O)c6cccc7ccccc67)cc5)sc4c3)sc2c1S(=O)(=O)O`, the inhibition is -9% (inactive). `Cc1ccc2nc(-c3ccc4nc(-c5ccc(NC(=O)c6ccc(C(F)(F)F)c(F)c6)cc5)sc4c3)sc2c1S(=O)(=O)O`: the inhibition was 48% (inactive). As for `Cc1ccc2nc(-c3ccc4nc(-c5ccc(NC(=O)c6c(F)cccc6C(F)(F)F)cc5)sc4c3)sc2c1S(=O)(=O)O`, the figure is 55%; as for `O=C(CCCCCCC(=O)Nc1ccc(-c2nc3ccccc3[nH]2)cc1)Nc1ccc(-c2nc3ccccc3[nH]2)cc1`, 96%; as for `Cc1ccc2nc(-c3ccc(NC(=O)c4ccc(NS(=O)(=O)c5ccccc5)cc4)cc3)sc2c1S(=O)(=O)O`, -73% (inactive). As to `Cc1ccc2nc(-c3ccc4nc(-c5ccc(NC(=O)c6cccc(C(F)(F)F)c6)cc5)sc4c3)sc2c1S(=O)(=O)O`, the inhibition is 41% (inactive). With `O=C(Nc1nc2ccc(Br)cc2s1)c1ccc2ncsc2c1` the figure was 25% (inactive); with `COc1ccc(S(=O)(=O)Nc2ccc(-c3nc4ccc(-c5nc6ccc(C)c(S(=O)(=O)O)c6s5)cc4s3)cc2)cc1`, 44% (inactive); with `Cc1ccc2nc(-c3ccc(NC(=O)c4ccc(NC(=O)c5ccc(N)cc5)cc4)cc3)sc2c1S(=O)(=O)O`, -42% (inactive).
